Measured values from different studies.
Protocols differ between the studies behind these lines.
JAK2 JH1: Tyrosine-protein kinase JAK2, JH1 (JAK2, Homo sapiens, UniProt O60674)
JAK2: Tyrosine-protein kinase JAK2 (JAK2, Homo sapiens, UniProt O60674)

SMILES	target	read-out	action	method	tested at	quantity	value
CCCCC(=O)Nc1ccc(-c2ccc3ncn(CCC)c(=O)c3c2)cn1	JAK2 JH1	binding		competition with immobilised ligand	0.5 µM	remaining binding	100%
C#Cc1cc(-c2cc(Nc3nc(N[C@@H](C)c4ccc(F)cn4)ncc3Cl)n[nH]2)ccc1C=O	JAK2	enzyme activity	inhibitor		0.2 µM	inhibition	99.7%
C=CC(=O)N1CCC([C@@H]2CCNc3c(C(N)=O)c(-c4ccc(Oc5ccccc5)cc4)nn32)CC1	JAK2 JH1	enzyme activity	inhibitor		1 µM	inhibition	12%
CN1CCN(C(=O)c2ccc(NC(=O)Nc3ccc(N(C)c4ccnc(Nc5ccc(CS(C)(=O)=O)cc5)n4)cc3)cc2)CC1	JAK2 JH1	cell-free assay		competition with immobilised ligand	1 µM	remaining binding	4.7%
CO[C@@H]1[C@H](N(C)C(=O)c2ccccc2)C[C@H]2O[C@]1(C)n1c3ccccc3c3c4c(c5c6ccccc6n2c5c31)C(=O)NC4	JAK2 JH1	enzyme activity	inhibitor		1 µM	inhibition	100%
N#Cc1ccc(NC(=O)Nc2ccccc2)cc1	JAK2 JH1	cell-free assay		competition with immobilised ligand	25 µM	remaining binding	86%
C[C@H]1CC[C@H](n2c3cnccc3c3cnc(Nc4ccc5c(n4)CCN(C(=O)CO)C5)nc32)CC1	JAK2 JH1	cell-free assay		competition with immobilised ligand	1 µM	remaining binding	50%
CC(C)S(=O)(=O)c1ccc2nccc(Nc3ccc4sc(C5CCCC5)nc4c3)c2c1	JAK2	enzyme activity	inhibitor		1 µM	activity vs control	98%
C1=C/COCc2cc(ccc2OCCN2CCCC2)Nc2nccc(n2)-c2cccc(c2)COC/1	JAK2 JH1	cell-free assay			0.1 µM	remaining signal	6.8%
COc1ccc2oc(-c3ccc4nc(N)oc4c3)c/c(=N\c3ccccc3NC(=O)CCN)c2c1	JAK2	binding			1 µM	remaining binding	96%
